Assay results reported in ChEMBL document CHEMBL3774312, “5-Substituted 3-isopropyl-7-[4-(2-pyridyl)benzyl]amino-1(2)H-pyrazolo[4,3-d]pyrimidines with anti-proliferative activity as potent and selective inhibitors of cyclin-dependent kinases” (Eur J Med Chem, 2016).
The source made the active and inactive calls. The rule behind the calls is not given here.

Legend:
[1] = biological target: Serine/threonine-protein kinase Nek6 (Homo sapiens) (UniProt Q9HC98); assay: Inhibition of recombinant NEK6 (unknown origin) assessed as residual activity at 1 uM relative to control
[2] = biological target: Ribosomal protein S6 kinase alpha-5 (Homo sapiens) (UniProt O75582); assay: Inhibition of recombinant MSK1 (unknown origin) assessed as residual activity at 1 uM relative to control
Sequence of Ribosomal protein S6 kinase alpha-5 (Homo sapiens) (O75582 whole entry, looked up): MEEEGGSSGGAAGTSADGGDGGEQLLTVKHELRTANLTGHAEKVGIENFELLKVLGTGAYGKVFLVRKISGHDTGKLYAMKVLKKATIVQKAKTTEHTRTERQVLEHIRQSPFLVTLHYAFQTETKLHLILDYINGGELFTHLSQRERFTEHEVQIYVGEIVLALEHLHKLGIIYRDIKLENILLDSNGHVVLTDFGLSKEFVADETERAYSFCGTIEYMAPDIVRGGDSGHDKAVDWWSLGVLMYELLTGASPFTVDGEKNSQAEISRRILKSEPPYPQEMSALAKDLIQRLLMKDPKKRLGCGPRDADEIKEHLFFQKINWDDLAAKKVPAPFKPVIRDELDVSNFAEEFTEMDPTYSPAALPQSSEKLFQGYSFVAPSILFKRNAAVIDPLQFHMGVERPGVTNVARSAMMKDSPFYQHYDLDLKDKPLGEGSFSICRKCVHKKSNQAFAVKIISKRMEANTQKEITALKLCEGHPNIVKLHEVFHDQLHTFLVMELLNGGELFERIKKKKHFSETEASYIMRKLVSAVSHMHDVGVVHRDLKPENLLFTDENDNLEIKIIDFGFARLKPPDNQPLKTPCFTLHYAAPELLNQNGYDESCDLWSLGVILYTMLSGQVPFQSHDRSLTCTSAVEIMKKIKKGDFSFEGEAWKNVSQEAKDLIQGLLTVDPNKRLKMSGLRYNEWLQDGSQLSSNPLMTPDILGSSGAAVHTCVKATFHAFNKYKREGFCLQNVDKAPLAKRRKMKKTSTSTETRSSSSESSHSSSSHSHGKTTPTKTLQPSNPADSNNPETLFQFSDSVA

[3] = biological target: Mitogen-activated protein kinase kinase kinase 11 (Homo sapiens) (UniProt Q16584); assay: Inhibition of recombinant MLK3 (unknown origin) assessed as residual activity at 1 uM relative to control
Sequence of Mitogen-activated protein kinase kinase kinase 11 (Homo sapiens) (Q16584 whole entry, looked up): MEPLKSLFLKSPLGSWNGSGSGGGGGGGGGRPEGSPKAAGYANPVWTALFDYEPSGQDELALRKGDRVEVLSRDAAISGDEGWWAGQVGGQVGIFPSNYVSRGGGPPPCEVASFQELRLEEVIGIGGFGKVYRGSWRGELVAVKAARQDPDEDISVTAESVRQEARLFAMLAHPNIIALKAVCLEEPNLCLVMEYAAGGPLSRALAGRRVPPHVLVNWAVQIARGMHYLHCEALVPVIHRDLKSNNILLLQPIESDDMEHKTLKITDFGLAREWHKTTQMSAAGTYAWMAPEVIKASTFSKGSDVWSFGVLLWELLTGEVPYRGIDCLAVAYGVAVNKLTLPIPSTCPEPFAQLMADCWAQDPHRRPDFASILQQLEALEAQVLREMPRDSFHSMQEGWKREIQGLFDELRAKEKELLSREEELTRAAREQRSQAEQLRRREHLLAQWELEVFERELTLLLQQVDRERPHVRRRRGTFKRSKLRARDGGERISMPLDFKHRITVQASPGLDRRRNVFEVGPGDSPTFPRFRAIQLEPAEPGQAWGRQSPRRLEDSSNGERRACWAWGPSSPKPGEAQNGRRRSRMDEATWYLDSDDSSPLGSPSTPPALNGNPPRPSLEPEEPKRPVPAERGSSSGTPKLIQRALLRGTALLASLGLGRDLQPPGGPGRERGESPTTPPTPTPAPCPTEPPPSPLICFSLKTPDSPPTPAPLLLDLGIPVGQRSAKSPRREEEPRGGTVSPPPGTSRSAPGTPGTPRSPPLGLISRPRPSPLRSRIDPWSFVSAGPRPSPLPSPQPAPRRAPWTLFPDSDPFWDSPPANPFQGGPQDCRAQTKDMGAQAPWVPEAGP

[4] = biological target: Vascular endothelial growth factor receptor (Homo sapiens) (UniProt P17948+P35916+P35968); assay: Inhibition of recombinant VEGFR (unknown origin) assessed as residual activity at 1 uM relative to control; format: protein assay
[5] = Cell cycle arrest in BrdU pulse-labelled human HCT116 cells assessed as accumulation at subG1 phase at 125 to 500 nM after 24 hrs by propidium iodide staining based flow cytometry; format: functional; details: HCT-116
[6] = biological target: Mitogen-activated protein kinase kinase kinase 7 (Homo sapiens) (UniProt O43318); assay: Inhibition of recombinant TAK1 (unknown origin) assessed as residual activity at 1 uM relative to control
[7] = biological target: AMP-activated protein kinase, AMPK (Homo sapiens) (UniProt P54646+O43741+P54619+Q9UGJ0+Q9Y478+Q13131+Q9UGI9); assay: Inhibition of recombinant human AMPK assessed as residual activity at 1 uM relative to control; format: protein-complex assay
[8] = biological target: Tyrosine-protein kinase SYK (Homo sapiens) (UniProt P43405); assay: Inhibition of recombinant SYK (unknown origin) assessed as residual activity at 1 uM relative to control
[9] = biological target: Dual specificity mitogen-activated protein kinase kinase 1 (Homo sapiens) (UniProt Q02750); assay: Inhibition of recombinant MKK1 (unknown origin) assessed as residual activity at 1 uM relative to control
[10] = biological target: Rho-associated protein kinase 2 (Homo sapiens) (UniProt O75116); assay: Inhibition of recombinant ROCK2 (unknown origin) assessed as residual activity at 1 uM relative to control
[11] = biological target: Serine/threonine-protein kinase N2 (Homo sapiens) (UniProt Q16513); assay: Inhibition of recombinant PRK2 (unknown origin) assessed as residual activity at 1 uM relative to control
[12] = biological target: Aurora kinase B (Homo sapiens) (UniProt Q96GD4); assay: Inhibition of recombinant Aurora B (unknown origin) assessed as residual activity at 1 uM relative to control
[13] = biological target: Cyclin-dependent kinase 4 (Homo sapiens, UniProt P11802); assay: Inhibition of CDK4 (unknown origin)
Sequence of Cyclin-dependent kinase 4 (P11802 whole entry): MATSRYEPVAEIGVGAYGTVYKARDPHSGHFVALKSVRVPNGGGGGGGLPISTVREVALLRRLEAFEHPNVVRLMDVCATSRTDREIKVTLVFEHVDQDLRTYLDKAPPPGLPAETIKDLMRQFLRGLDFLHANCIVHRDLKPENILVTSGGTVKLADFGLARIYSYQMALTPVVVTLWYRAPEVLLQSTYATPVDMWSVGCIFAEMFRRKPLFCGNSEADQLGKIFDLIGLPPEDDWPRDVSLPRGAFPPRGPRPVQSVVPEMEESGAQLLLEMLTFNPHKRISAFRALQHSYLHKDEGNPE

[14] = biological target: Cyclin-dependent kinase 7 (Homo sapiens, UniProt P50613); assay: Inhibition of CDK7 (unknown origin)
Sequence of Cyclin-dependent kinase 7 (P50613 whole entry): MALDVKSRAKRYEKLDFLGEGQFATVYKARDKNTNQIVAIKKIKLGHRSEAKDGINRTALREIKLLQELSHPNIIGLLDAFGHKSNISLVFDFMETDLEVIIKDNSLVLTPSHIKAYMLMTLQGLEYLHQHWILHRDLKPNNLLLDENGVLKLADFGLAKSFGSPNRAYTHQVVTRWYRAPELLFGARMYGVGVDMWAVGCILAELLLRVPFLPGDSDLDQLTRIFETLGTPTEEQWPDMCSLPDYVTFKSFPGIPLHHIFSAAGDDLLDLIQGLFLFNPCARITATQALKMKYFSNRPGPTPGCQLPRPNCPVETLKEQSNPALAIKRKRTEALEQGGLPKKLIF

HCT-116 [15] = assay: Induction of apoptosis in human HCT116 cells assessed as decrease in MCL-1 expression incubated for 24 hrs by immunoblotting analysis; format: functional, cell-based
How it was run: (§1)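 HCT-116 cells were treated with different doses for 24 h and harvested into Laemmli buffer. Proteins were separated by SDS-PAGE and blotted to nitrocellulose. Membranes were probed overnight with primary antibodies (anti-PARP F-2, anti-Mcl-1 S-19, anti-p53 DO-1), then with peroxidase secondaries. Bands were detected by ECL with a CCD camera, with tubulin as loading control.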

[16] = biological target: 3-phosphoinositide-dependent protein kinase 1 (Homo sapiens) (UniProt O15530); assay: Inhibition of recombinant PDK1 (unknown origin) assessed as residual activity at 1 uM relative to control
[17] = biological target: Serine/threonine-protein kinase STK11 (Homo sapiens) (UniProt Q15831); assay: Inhibition of recombinant LKB1 (unknown origin) assessed as residual activity at 1 uM relative to control
G-361 = assay: Induction of apoptosis in human G361 cells assessed as caspase7 activation using Ac-DEVD-AMC as substrate at 5 times IC50 preincubated for 24 hrs followed by substrate addition measured after 3 hrs by fluorescence assay; format: functional, cell-based
[18] = biological target: Receptor tyrosine-protein kinase erbB-4 (Homo sapiens) (UniProt Q15303); assay: Inhibition of recombinant HER4 (unknown origin) assessed as residual activity at 1 uM relative to control
[19] = biological target: High affinity nerve growth factor receptor (Homo sapiens) (UniProt P04629); assay: Inhibition of recombinant TrkA (unknown origin) assessed as residual activity at 1 uM relative to control
Sequence of High affinity nerve growth factor receptor (Homo sapiens) (P04629 33-796 limits assumed): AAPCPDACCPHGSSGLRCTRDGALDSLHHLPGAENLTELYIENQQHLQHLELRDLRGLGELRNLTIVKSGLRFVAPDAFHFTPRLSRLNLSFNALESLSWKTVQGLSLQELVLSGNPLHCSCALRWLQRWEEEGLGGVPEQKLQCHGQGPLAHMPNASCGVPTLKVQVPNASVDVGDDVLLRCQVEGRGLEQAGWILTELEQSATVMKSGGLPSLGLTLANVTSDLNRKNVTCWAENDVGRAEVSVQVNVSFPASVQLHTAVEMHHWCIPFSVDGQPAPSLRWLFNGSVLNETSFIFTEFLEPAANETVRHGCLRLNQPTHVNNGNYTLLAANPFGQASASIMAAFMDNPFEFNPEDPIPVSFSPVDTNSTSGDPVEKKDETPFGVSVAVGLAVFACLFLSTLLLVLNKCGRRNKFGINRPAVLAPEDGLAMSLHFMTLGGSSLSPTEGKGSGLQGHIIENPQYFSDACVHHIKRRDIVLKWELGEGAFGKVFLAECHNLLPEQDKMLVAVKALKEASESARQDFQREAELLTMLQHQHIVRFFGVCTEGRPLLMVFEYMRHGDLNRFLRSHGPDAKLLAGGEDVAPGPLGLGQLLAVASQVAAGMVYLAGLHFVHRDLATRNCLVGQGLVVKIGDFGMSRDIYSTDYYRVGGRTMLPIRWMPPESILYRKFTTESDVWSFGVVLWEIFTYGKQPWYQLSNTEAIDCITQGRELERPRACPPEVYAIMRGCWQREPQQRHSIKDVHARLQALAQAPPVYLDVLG

HCT-116 [20] = assay: Induction of apoptosis in human HCT116 cells assessed as increase in p53 expression at 250 to 500 nM incubated for 24 hrs by immunoblotting analysis; format: functional, cell-based; how it was run: as §1
[21] = biological target: Cyclin-dependent kinase 2 (Homo sapiens) (UniProt P24941); assay: Inhibition of CDK2 in human G361 cells assessed as reduction in phosphorylation of RNA polymerase 2 at C-terminus at 1 uM incubated for 0.5 to 24 hrs by immunoblotting analysis; format: cell-based; details: G-361
How it was run: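 Treated G361 cells were lysed in Laemmli buffer, run on SDS-PAGE and blotted to nitrocellulose. Blots were probed overnight with antibodies to RNA polymerase II phosphorylated at S5 and S2, and to total RNA polymerase II (ARNA-3). Peroxidase secondaries were then applied and signal was detected by ECL with a CCD camera.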

HCT-116 [22] = assay: Induction of apoptosis in human HCT116 cells assessed as caspase3 activation using Ac-DEVD-AMC as substrate preincubated for 24 hrs followed by substrate addition measured after 3 hrs by fluorescence assay; format: functional, cell-based
[23] = biological target: Cyclin-dependent kinase 1 (Homo sapiens, UniProt P06493); assay: Inhibition of CDK1 (unknown origin)
Sequence of Cyclin-dependent kinase 1 (P06493 whole entry): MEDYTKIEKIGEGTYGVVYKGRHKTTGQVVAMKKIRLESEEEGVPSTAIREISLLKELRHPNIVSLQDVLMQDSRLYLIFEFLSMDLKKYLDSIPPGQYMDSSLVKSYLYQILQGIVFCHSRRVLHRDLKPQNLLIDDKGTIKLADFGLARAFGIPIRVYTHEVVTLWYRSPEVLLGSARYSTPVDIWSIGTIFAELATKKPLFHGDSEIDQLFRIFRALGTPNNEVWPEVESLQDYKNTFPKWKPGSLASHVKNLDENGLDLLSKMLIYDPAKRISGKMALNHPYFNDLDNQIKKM

[24] = biological target: RAC-alpha serine/threonine-protein kinase (Homo sapiens) (UniProt P31749); assay: Inhibition of recombinant PKBalpha (unknown origin) assessed as residual activity at 1 uM relative to control
HCT-116 [25] = assay: Induction of apoptosis in human HCT116 cells assessed as PARP1 cleavage incubated for 24 hrs by immunoblotting analysis; format: functional, cell-based; how it was run: as §1
[26] = biological target: Glycogen synthase kinase-3 beta (Homo sapiens) (UniProt P49841); assay: Inhibition of recombinant GSK3beta (unknown origin) assessed as residual activity at 1 uM relative to control
[27] = biological target: Ephrin type-A receptor 2 (Homo sapiens) (UniProt P29317); assay: Inhibition of recombinant EPHA2 (unknown origin) assessed as residual activity at 1 uM relative to control
Sequence of Ephrin type-A receptor 2 (Homo sapiens) (P29317 whole entry): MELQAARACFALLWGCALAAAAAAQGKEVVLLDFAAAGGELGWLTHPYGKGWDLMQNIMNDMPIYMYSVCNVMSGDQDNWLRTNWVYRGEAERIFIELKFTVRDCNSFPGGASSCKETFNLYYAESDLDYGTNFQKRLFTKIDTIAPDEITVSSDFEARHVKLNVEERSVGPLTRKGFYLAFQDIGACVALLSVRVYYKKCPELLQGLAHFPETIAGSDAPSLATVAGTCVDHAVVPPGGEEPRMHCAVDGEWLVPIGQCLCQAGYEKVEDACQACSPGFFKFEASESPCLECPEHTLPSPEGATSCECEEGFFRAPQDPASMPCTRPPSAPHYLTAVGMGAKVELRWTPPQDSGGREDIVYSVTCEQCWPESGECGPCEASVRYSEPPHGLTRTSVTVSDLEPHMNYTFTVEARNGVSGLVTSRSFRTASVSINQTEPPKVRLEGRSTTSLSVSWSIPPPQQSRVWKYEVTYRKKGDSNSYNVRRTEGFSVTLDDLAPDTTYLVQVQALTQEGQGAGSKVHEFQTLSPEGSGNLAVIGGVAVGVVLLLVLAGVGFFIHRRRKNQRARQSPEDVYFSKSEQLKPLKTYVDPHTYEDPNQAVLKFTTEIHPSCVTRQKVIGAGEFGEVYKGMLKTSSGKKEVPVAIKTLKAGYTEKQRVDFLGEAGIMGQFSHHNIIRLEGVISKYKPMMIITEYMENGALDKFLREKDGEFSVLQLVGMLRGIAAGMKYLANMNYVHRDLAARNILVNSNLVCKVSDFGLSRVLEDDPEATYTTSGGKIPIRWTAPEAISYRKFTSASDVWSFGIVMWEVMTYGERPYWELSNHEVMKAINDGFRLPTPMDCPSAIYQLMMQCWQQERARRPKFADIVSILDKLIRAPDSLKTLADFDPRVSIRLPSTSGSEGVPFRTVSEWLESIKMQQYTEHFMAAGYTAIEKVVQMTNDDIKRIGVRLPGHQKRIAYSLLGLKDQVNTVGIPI

[28] = biological target: Serine/threonine-protein kinase PAK 4 (Homo sapiens) (UniProt O96013); assay: Inhibition of recombinant PAK4 (unknown origin) assessed as residual activity at 1 uM relative to control
[29] = biological target: Eukaryotic elongation factor 2 kinase (Homo sapiens) (UniProt O00418); assay: Inhibition of recombinant EF2K (unknown origin) assessed as residual activity at 1 uM relative to control
[30] = biological target: SRSF protein kinase 1 (Homo sapiens) (UniProt Q96SB4); assay: Inhibition of recombinant SRPK1 (unknown origin) assessed as residual activity at 1 uM relative to control
Sequence of SRSF protein kinase 1 (Homo sapiens) (Q96SB4 whole entry): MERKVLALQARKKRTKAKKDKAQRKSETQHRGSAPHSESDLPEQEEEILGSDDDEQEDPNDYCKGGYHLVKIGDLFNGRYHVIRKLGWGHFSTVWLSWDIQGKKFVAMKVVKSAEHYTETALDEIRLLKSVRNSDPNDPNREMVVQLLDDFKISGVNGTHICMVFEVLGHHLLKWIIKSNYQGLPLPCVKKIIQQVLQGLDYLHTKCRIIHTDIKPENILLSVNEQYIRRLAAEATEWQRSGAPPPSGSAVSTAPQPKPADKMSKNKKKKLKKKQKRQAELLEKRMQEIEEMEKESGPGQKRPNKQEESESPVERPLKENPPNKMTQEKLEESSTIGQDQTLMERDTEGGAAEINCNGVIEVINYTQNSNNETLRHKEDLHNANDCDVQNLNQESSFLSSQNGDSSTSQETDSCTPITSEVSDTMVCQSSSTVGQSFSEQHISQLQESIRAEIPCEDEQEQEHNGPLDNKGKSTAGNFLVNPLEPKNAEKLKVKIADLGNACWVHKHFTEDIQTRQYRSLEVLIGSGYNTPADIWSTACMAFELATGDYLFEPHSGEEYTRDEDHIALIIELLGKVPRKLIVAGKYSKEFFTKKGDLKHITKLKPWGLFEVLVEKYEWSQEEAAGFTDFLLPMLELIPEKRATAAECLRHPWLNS

[31] = biological target: Serine/threonine-protein kinase 3 (Homo sapiens) (UniProt Q13188); assay: Inhibition of recombinant MST2 (unknown origin) assessed as residual activity at 1 uM relative to control

SMILES: CC(O)CNc1nc(NCc2ccc(-c3ccccn3)cc2)c2[nH]nc(C(C)C)c2n1 (configuration not stated)
- Activity [1]: 85%
- Activity [2]: 97%
- Activity [3]: 98%
- Activity [4]: > 100%
- Activity [5]: Active
- Activity [6]: > 100%
- Activity [7]: 68%
- Activity [8]: > 100%
- Activity [9]: 87%
- Activity [10]: > 100%
- Activity [11]: > 100%
- Activity [12]: 89%
- IC50 [13]: > 2 µM
- IC50 [14]: 2.78 µM
- Activity (HCT-116 [15]): Dose-dependent effect
- Activity [16]: > 100%
- Activity [17]: 82%
- Activity (G-361): Active
- Activity [18]: > 100%
- Activity [19]: > 100%
- Activity (HCT-116 [20]): Active
- inhibition [21]: Active
- Activity (HCT-116 [22]): Dose-dependent effect
- IC50 [23]: 0.777 µM
- Activity [24]: > 100%
- Activity (HCT-116 [25]): Dose-dependent effect
- Activity [26]: > 100%
- Activity [27]: 92%
- Activity [28]: 69%
- Activity [29]: 92%
- Activity [30]: 95%
- Activity [31]: > 100%
